Laboratory results published in ChEMBL document CHEMBL1127053, “3,4-Dimethyl-4-(3-hydroxyphenyl)piperidines: opioid antagonists with potent anorectant activity” (J Med Chem, 1993).

Experiments:
[1] = biological target: Mu-type opioid receptor (Mus musculus) (UniProt P42866); assay: Antagonistic activity towards morphine induced mu-opioid receptor by mouse writhing assay at 1.25 mg/kg subcutaneously; assay type: functional, organism-based; parameters: dose 1.25 mg/kg
Procedure, shortened: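 Mouse acetic acid writhing: 0.6% acetic acid ip, writhes counted for 10 min starting 5 min after injection. Agonist (morphine 1.25 mg/kg or U50,488 2.5 mg/kg) and antagonist given sc 20 min before acid. 5 mice/point, ≥5 doses varied 2-fold, each mouse used once. AD50 = antagonist dose reducing agonist-induced writhing inhibition to 50%.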

[2] = biological target: Kappa-type opioid receptor (Mus musculus) (UniProt P33534); assay: Antagonist activity towards U50 488 induced kappa opioid receptor by mouse writhing assay at 2.5 mg/kg subcutaneously; assay type: functional, organism-based; parameters: dose 2.5 mg/kg
Kappa-type opioid receptor (Mus musculus), sequence (P33534 whole entry): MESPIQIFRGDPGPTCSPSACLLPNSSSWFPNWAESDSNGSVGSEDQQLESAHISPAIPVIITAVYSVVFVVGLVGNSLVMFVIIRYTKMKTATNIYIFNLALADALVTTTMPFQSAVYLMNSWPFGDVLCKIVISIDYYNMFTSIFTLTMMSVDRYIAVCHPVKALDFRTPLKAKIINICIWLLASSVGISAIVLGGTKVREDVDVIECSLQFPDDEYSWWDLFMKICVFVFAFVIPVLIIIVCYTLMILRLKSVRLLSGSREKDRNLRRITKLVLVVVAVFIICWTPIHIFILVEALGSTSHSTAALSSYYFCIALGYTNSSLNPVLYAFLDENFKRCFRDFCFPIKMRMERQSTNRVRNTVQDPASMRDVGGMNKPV
Procedure, shortened: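 Mouse acetic acid writhing: 0.6% acetic acid ip, writhes counted for 10 min starting 5 min after injection. 5 mice/point, ≥5 doses varied 2-fold, each mouse used once. AD50 = antagonist dose reducing agonist-induced writhing inhibition to 50%.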

[3] = biological target: Kappa-type opioid receptor (Rattus norvegicus) (UniProt P34975); assay: Antagonism of bremazocine induced kappa receptor diuresis in rats at a concentration of 0.08 mg/kg subcutaneously; assay type: functional, organism-based; parameters: dose 0.08 mg/kg
Kappa-type opioid receptor (Rattus norvegicus), sequence (P34975 whole entry): as the sequence (P33534 whole entry) above, with D11E, S17A, S51P, A308V counted along it
Procedure, shortened: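 Male Long-Evans hooded rats (350-500 g), reused no more than twice weekly. Bremazocine 0.08 mg/kg sc, test antagonist sc on the opposite side without delay. Rats housed in metabolism cages; urine volume recorded at 2 and 5 h. 3 rats/dose, doses varied 2-fold. AD50 = dose reducing cumulative 5-h induced urination by 50%.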

Rattus norvegicus = assay: Tested for concentration required to reduce the food consumption by 20 % subcutaneously; assay type: functional
Procedure, shortened: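 Obese Zucker rats, 3-4 months old, trained to eat only 8 am-4 pm. Groups of 4 (2 male, 2 female), with one saline control group daily. Compound in saline with 10% DMSO, given sc on 3 consecutive days, typical doses 5.0-0.08 mg/kg (0.02-20 in some cases). Intake measured over the first 4 h. ED20 from regression of the linear portion of the dose-response curve.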

[4] = biological target: Kappa-type opioid receptor (Cavia porcellus, UniProt P41144); assay: Binding affinity towards kappa opioid receptor by displacement of [3H]EKC in guinea pig cortical tissue
Kappa-type opioid receptor, sequence (P41144 whole entry): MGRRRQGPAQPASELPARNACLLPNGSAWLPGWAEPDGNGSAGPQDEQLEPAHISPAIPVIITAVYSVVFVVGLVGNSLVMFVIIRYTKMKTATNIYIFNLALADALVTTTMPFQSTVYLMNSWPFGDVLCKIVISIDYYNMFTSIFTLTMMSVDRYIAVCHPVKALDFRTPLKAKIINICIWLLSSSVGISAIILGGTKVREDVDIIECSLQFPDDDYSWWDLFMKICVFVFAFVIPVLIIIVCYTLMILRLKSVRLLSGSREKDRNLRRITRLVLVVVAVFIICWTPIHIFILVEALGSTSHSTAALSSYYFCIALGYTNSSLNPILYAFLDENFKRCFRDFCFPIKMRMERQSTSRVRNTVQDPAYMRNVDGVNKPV
Procedure, shortened: (§1)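 Radioligand displacement. Kappa: [3H]EKC, guinea pig cortex, with fentanyl and DADL added to block mu/delta binding. Delta: [3H]DADL, rat brain homogenate.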

Mu-type opioid receptor = Mu-type opioid receptor (Rattus norvegicus, UniProt P33535); assay: Binding affinity towards mu-opioid receptor by the displacement of [3H]Nal in rat brain homogenates; assay type: tissue-based
Mu-type opioid receptor, sequence (P33535 whole entry): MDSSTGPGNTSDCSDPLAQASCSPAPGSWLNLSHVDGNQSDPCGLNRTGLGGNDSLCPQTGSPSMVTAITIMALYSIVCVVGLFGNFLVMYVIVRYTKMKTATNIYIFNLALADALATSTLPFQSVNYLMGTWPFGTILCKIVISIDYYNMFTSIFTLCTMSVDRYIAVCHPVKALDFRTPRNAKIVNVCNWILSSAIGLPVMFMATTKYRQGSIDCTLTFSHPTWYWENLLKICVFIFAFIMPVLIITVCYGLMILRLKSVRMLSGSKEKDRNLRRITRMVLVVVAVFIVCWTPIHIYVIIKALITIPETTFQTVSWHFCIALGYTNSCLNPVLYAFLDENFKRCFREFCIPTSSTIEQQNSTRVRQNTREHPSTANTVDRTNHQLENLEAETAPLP

[5] = biological target: Delta-type opioid receptor (Rattus norvegicus, UniProt P33533); assay: Binding affinity towards delta-opioid receptor by displacement of [3H]DADL in rat brain homogenates; assay type: tissue-based; procedure, shortened: as §1
Delta-type opioid receptor, sequence (P33533 whole entry): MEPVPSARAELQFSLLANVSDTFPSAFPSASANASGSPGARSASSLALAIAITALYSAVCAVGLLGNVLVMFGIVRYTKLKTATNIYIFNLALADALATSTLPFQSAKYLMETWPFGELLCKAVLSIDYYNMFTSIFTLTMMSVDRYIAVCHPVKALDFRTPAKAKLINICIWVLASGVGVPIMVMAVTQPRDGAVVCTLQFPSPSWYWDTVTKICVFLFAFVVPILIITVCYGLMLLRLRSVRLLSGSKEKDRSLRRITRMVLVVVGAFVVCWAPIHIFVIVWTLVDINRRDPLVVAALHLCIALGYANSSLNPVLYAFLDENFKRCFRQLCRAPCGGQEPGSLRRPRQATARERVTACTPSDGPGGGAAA

[6] = Rattus norvegicus, sc, read-out: ED50

Mu-type opioid receptor (Mus musculus), sequence (P42866 whole entry): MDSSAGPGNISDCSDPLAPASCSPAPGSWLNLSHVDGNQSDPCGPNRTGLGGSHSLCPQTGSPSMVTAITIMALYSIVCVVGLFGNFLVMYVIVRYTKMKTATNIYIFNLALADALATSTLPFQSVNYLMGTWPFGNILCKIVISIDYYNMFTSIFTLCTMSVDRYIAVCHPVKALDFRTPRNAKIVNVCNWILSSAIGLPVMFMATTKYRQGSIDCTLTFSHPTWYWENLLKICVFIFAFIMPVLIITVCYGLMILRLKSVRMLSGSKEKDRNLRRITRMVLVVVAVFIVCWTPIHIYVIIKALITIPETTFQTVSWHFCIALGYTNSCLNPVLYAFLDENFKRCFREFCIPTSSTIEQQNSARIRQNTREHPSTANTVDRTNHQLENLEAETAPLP

| SMILES | AD50 [1] | AD50 [2] | AD50 [3] | ED50 (Rattus norvegicus; [6]) | Ki [4] | Ki (Mu-type opioid receptor) | Ki [5] | ED50 (Rattus norvegicus) |
| --- | --- | --- | --- | --- | --- | --- | --- | --- |
| CCCCCCN1CC[C@@](C)(c2cccc(O)c2)[C@@H](C)C1 (stereo in doubt; 37) [listing 1 of 2 here] | 0.26 mg/kg | 0.22 mg/kg | 0.86 mg/kg |  |  |  |  |  |
| C[C@H]1CN(CCC(O)c2cccs2)CC[C@@]1(C)c1cccc(O)c1 (stereo not given in full) |  |  |  | 0.07 mg/kg |  |  |  |  |
| C[C@H]1CN(CCCc2ccccc2)CC[C@@]1(C)c1cccc(O)c1 |  | 5.3 mg/kg |  | 1.3 mg/kg |  |  |  |  |
| C=CCN1CC[C@]23c4c5ccc(O)c4O[C@H]2C(=O)CC[C@@]3(O)[C@H]1C5 [NALOXONE] |  |  |  | 1.2 mg/kg |  |  |  |  |
| C[C@H]1CN(CCCc2cccs2)CC[C@@]1(C)c1cccc(O)c1 (stereo in doubt; 29) [listing 1 of 2 here] |  |  |  | 0.07 mg/kg |  |  |  |  |
| CC(C)CCCCN1CC[C@@](C)(c2cccc(O)c2)[C@@H](C)C1 (stereo in doubt; 21) [listing 1 of 2 here] | 0.58 mg/kg | 0.24 mg/kg | 0.39 mg/kg |  |  |  |  |  |
| C[C@H]1CN(CCC2C=CCC2)CC[C@@]1(C)c1cccc(O)c1 (stereo not given in full) | 0.11 mg/kg | 0.12 mg/kg | 1.4 mg/kg | 0.44 mg/kg | 1 nM | 12 nM |  |  |
| C[C@H]1CN(CCCC2CCCC2)CC[C@@]1(C)c1cccc(O)c1 | 0.12 mg/kg | 0.13 mg/kg | 0.79 mg/kg | 1.2 mg/kg | 3.4 nM | 0.37 nM |  |  |
| C[C@H]1CN(CC[C@@H](O)C2CCCCC2)CC[C@@]1(C)c1cccc(O)c1 | 0.03 mg/kg | 0.36 mg/kg | 1.1 mg/kg | 0.16 mg/kg | 11.4 nM | 2.4 nM |  |  |
| C[C@H]1CN(CCC2CCCC2)CC[C@@]1(C)c1cccc(O)c1 | 0.14 mg/kg | 0.22 mg/kg | 0.67 mg/kg | 0.34 mg/kg | 7.2 nM | 2.3 nM |  |  |
| CC(C)CCN1CC[C@@](C)(c2cccc(O)c2)[C@@H](C)C1 | 0.87 mg/kg | 0.62 mg/kg | 4.5 mg/kg | > 20 mg/kg | 70 nM | 32 nM |  |  |
| CC(C)CCCCN1CC[C@](C)(c2cccc(O)c2)[C@H](C)C1 | 0.35 mg/kg | 0.89 mg/kg | 4.75 mg/kg | 0.14 mg/kg | 3.04 nM | 1.36 nM |  |  |
| C=C1CC[C@@]2(O)[C@H]3Cc4ccc(O)c5c4[C@@]2(CCN3CC2CC2)[C@H]1O5 | 0.02 mg/kg | 0.14 mg/kg | 0.99 mg/kg | 1.5 mg/kg | 2 nM | 0.29 nM | 3.4 nM |  |
| C[C@H]1CN(CCC(O)C2CCCC2)CC[C@@]1(C)c1cccc(O)c1 (stereo not given in full) | 0.04 mg/kg | 0.08 mg/kg | 0.99 mg/kg | 0.09 mg/kg | 5.5 nM | 0.41 nM |  |  |
| CC(C)C(O)CCN1CC[C@@](C)(c2cccc(O)c2)[C@@H](C)C1 (stereo not given in full) | 0.14 mg/kg | 0.35 mg/kg | 0.17 mg/kg | 0.65 mg/kg | 6.9 nM | 2.6 nM |  |  |
| C[C@H]1CN(CCCc2ccsc2)CC[C@@]1(C)c1cccc(O)c1 | 0.12 mg/kg | 0.24 mg/kg | 1.9 mg/kg | 0.06 mg/kg |  |  |  |  |
| C[C@H]1CN(CCC(O)c2ccccc2)CC[C@@]1(C)c1cccc(O)c1 (stereo not given in full) | 0.05 mg/kg | 0.92 mg/kg | 2.5 mg/kg | 0.5 mg/kg |  | 1 nM |  |  |
| CCCCCCN1CC[C@@](C)(c2cccc(O)c2)[C@@H](C)C1 (stereo in doubt; 16) |  |  |  |  |  |  |  | 0.51 mg/kg |

| SMILES | AD50 [1] | AD50 [2] | AD50 [3] | ED50 (Rattus norvegicus; [6]) | Ki [4] | Ki (Mu-type opioid receptor) | Ki [5] | ED50 (Rattus norvegicus) |
| --- | --- | --- | --- | --- | --- | --- | --- | --- |
| C[C@H]1CN(CCC(=O)C2CCCCC2)CC[C@@]1(C)c1cccc(O)c1 | 0.12 mg/kg | 0.26 mg/kg |  | 0.13 mg/kg | 3.9 nM | 0.34 nM |  |  |
| CC(C)CCCCN1CC[C@@](C)(c2cccc(O)c2)[C@@H](C)C1 (stereo in doubt; 39) [listing 1 of 2 here] | 0.08 mg/kg | 0.22 mg/kg | 1.31 mg/kg |  |  |  |  |  |
| C=C(C)CCCN1CC[C@@](C)(c2cccc(O)c2)[C@@H](C)C1 | 0.077 mg/kg | 0.095 mg/kg | 0.39 mg/kg | 0.29 mg/kg | 21 nM | 0.17 nM |  |  |
| CCCCCCN1CC[C@@](C)(c2cccc(O)c2)[C@@H](C)C1 (stereo in doubt; 37) [listing 2 of 2 here] |  |  |  |  |  | 1.1 nM |  | 0.19 mg/kg |
| C[C@H]1CN(CCCc2cccs2)CC[C@@]1(C)c1cccc(O)c1 (stereo in doubt; 41) [listing 1 of 2 here] |  |  |  |  |  |  | 10.3 nM | 0.11 mg/kg |
| CC(C)CCCCN1CC[C@@](C)(c2cccc(O)c2)[C@@H](C)C1 (stereo in doubt; 39) [listing 2 of 2 here] |  |  |  |  | 1.91 nM | 0.89 nM |  | 0.14 mg/kg |
| C[C@H]1CN(CC2CCCCC2)CC[C@@]1(C)c1cccc(O)c1 | 1.1 mg/kg | 0.47 mg/kg | 4.6 mg/kg | > 20 mg/kg | 29 nM | 17 nM |  |  |
| C[C@H]1CN(CCC2CCCCC2)CC[C@@]1(C)c1cccc(O)c1 | 0.1 mg/kg | 0.12 mg/kg | 0.69 mg/kg | 3.6 mg/kg | 2.3 nM | 0.65 nM |  |  |
| C[C@H]1CN(CCCc2cccs2)CC[C@@]1(C)c1cccc(O)c1 (stereo in doubt; 41) [listing 2 of 2 here] |  |  | 1.18 mg/kg |  |  |  |  |  |
| CC(C)CCCCN1CC[C@@](C)(c2cccc(O)c2)[C@@H](C)C1 (stereo in doubt; 21) [listing 2 of 2 here] |  |  |  |  | 5.9 nM | 0.46 nM |  | 0.06 mg/kg |
| C[C@@H]1CN(CC[C@H](O)C2CCCCC2)CC[C@]1(C)c1cccc(O)c1 | 0.13 mg/kg | 0.24 mg/kg | 1.6 mg/kg | 0.11 mg/kg | 6.5 nM |  |  |  |
| CCCCCCN1CC[C@](C)(c2cccc(O)c2)[C@H](C)C1 | 0.21 mg/kg | 0.29 mg/kg | 1.34 mg/kg | 1.17 mg/kg |  | 5.61 nM |  |  |
| C[C@@H]1CN(CCCc2cccs2)CC[C@]1(C)c1cccc(O)c1 | 0.24 mg/kg | 0.65 mg/kg | 1.66 mg/kg | 0.4 mg/kg |  |  |  |  |
| C[C@H]1CN(CCC(O)C2CCCCC2)CC[C@@]1(C)c1cccc(O)c1 (stereo not given in full) | 0.07 mg/kg | 0.14 mg/kg | 0.49 mg/kg | 0.05 mg/kg | 4.8 nM | 0.29 nM |  |  |
| C[C@H]1CN(CCCc2cccs2)CC[C@@]1(C)c1cccc(O)c1 (stereo in doubt; 29) [listing 2 of 2 here] | 0.22 mg/kg |  | 1 mg/kg |  |  |  |  |  |
| C[C@H]1CN(CCCC2CCCCC2)CC[C@@]1(C)c1cccc(O)c1 | 0.35 mg/kg | 0.19 mg/kg | 1 mg/kg | 0.12 mg/kg | 2.3 nM | 0.49 nM |  |  |
| C[C@H]1CN(C)CC[C@@]1(C)c1cccc(O)c1 |  | > 5 mg/kg | > 5 mg/kg | 4.1 mg/kg |  |  |  |  |
| CC(C)CCCN1CC[C@@](C)(c2cccc(O)c2)[C@@H](C)C1 | 0.11 mg/kg | 0.073 mg/kg | 0.39 mg/kg | 2.1 mg/kg | 9.6 nM | 0.29 nM |  |  |
